# How the values were obtained:
# Trypanosoma cruzi [1] = experiment: Antitrypanosomal activity against Trypanosoma cruzi Tulahuen 2 at 25 uM; format: functional
# In short: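 Tulahuen 2 epimastigotes (8 × 10⁶ cells/mL, 28 °C, BHI-tryptose with 5% FBS) were exposed to a single drug concentration, with final DMSO ≤0.4% and a vehicle control. Percent growth inhibition = {1 − [(Ap − A0p)/(Ac − A0c)]} × 100, using A600 of drug and control cultures at day 0 and day 5.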
# Trypanosoma cruzi [2] = experiment: Antitrypanosomal activity against Trypanosoma cruzi Tulahuen 2; format: functional; details: read-out: ID50 (the source's name)
# In short: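 Epimastigotes were grown at 28 °C in BHI-tryptose with 5% FBS. Stationary-phase parasites are inoculated at 8 × 10⁶ cells/mL into medium containing increasing drug concentrations from DMSO stock (final DMSO ≤0.4%; vehicle control). Growth is followed by A600. ID50 is the concentration that halves the day-5 absorbance ratio relative to control.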
# [3] = Cytotoxicity against mouse J774 cells after 48 hrs by MTT assay; format: cell-based; details: read-out: ID50
# In short: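 J-774 macrophages were seeded at 1 × 10⁵ cells/well in RPMI 1640 with 20% heat-inactivated FCS and left to attach for 48 h at 37 °C in 5% CO₂. Cells were then exposed to compounds for 48 h. MTT was added at 0.4 mg/mL final, formazan was dissolved in DMSO, and A595 was read. ID50 is the concentration cutting control absorbance by 50%, averaged over three experiments.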
# [4] = Selectivity index, ratio of ID50 for mouse J774 cells to ID50 for Trypanosoma cruzi Tulahuen 2; format: toxicity, cell-based; details: J774 cells versus Trypanosoma cruzi Tulahuen 2
# In short: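 Selectivity index is the ID50 in J-774 macrophages (48 h MTT) divided by the ID50 against Tulahuen 2 epimastigotes (day-5 A600 growth).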
# Candida albicans = experiment: Antifungal activity against Candida albicans ATCC 10231 after 48 hrs; format: functional; details: ATCC 10231, 48 h
# In short: (§1)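 CLSI M27-A2 broth microdilution in RPMI 1640 buffered to pH 7.0 with MOPS. Inoculum is 10³ CFU/mL from Sabouraud-grown yeasts. Compound is two-fold serially diluted, final DMSO ≤1%. Incubated at 35 °C in a moist, dark chamber and read visually at 48 h. MIC is the lowest concentration giving total growth inhibition.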
# Candida tropicalis = experiment: Antifungal activity against Candida tropicalis C 131 2000 after 48 hrs; format: functional; details: Candida tropicalis, C 131 2000, 48 h; for MIC: read-out: MIC; in short: as §1
# Saccharomyces cerevisiae = experiment: Antifungal activity against Saccharomyces cerevisiae ATCC 9763 after 48 hrs; format: functional; details: ATCC 9763, 48 h; in short: as §1
# Cryptococcus neoformans = experiment: Antifungal activity against Cryptococcus neoformans ATCC 32264 after 48 hrs; format: functional; details: Cryptococcus neoformans, ATCC 32264, 48 h; for MIC: read-out: MIC; in short: as §1
# Aspergillus fumigatus = experiment: Antifungal activity against Aspergillus fumigatus ATCC 26934 after 48 hrs; format: functional; details: ATCC 26934, 48 h
# In short: (§2)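 Aspergillus spp. were tested by CLSI M38-A broth microdilution in RPMI 1640 with MOPS at pH 7.0. Spore inoculum is 10³ CFU/mL, with two-fold compound dilutions and final DMSO ≤1%. Incubated at 35 °C in a moist, dark chamber. MIC is read visually as total growth inhibition, at a time set by growth of the control fungus.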
# Aspergillus flavus = experiment: Antifungal activity against Aspergillus flavus ATCC 9170 after 48 hrs; format: functional; details: ATCC 9170, 48 h; in short: as §2
# Aspergillus niger = experiment: Antifungal activity against Aspergillus niger ATCC 9029 after 48 hrs; format: functional; details: ATCC 9029, 48 h; in short: as §2
# Nannizzia gypsea = experiment: Antifungal activity against Microsporum gypseum C 115 after 48 hrs; format: functional; details: C 115, 48 h
# In short: (§3)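 Dermatophytes were tested by CLSI M38-A microdilution in MOPS-buffered RPMI 1640 at pH 7.0. Inoculum is 10³ CFU/mL, with two-fold serial compound dilutions and final DMSO ≤1%. Trays are kept at 28–30 °C in a moist, dark chamber. MIC is the lowest concentration with total growth inhibition, read visually when control growth allows.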
# Trichophyton rubrum = experiment: Antifungal activity against Trichophyton rubrum C 113 after 48 hrs; format: functional; details: C 113, 48 h; in short: as §3
# [5] = test system: Trichophyton mentagrophytes; experiment: Antifungal activity against Trichophyton mentagrophytes ATCC 9972 after 48 hrs; format: functional; details: ATCC 9972, 48 h; in short: as §3
SMILES,inhibition at 25 µM (Trypanosoma cruzi [1]),IC50 (Trypanosoma cruzi [2]),CC50 at 48 h [3],selectivity ratio [4],MIC (Candida albicans),MIC (Candida tropicalis),MIC (Saccharomyces cerevisiae),MIC (Aspergillus fumigatus),MIC (Aspergillus flavus),MIC (Aspergillus niger),MIC (Nannizzia gypsea),MIC (Trichophyton rubrum),MIC [5],further results
C=CCNC(=S)N/N=C/c1ccc2c(c1)[n+]([O-])c(C(=O)Nc1ccccc1)c(-c1ccccc1)[n+]2[O-],18%,,,,,,,,,,,,,
CN(C/C=C/c1ccccc1)CCCCCn1nc(OCc2ccccc2)c2cc([N+](=O)[O-])ccc21,,7.8 µM,< 100 µM,< 12.8,,,,,,,,,,
C[C@@H]1[C@H](O)[C@@H](C)/C=C/C=C/C=C/C=C/C=C/C=C/C=C/[C@H](O[C@@H]2O[C@H](C)[C@@H](O)[C@H](N)[C@@H]2O)C[C@@H]2O[C@](O)(C[C@@H](O)C[C@@H](O)[C@H](O)CC[C@@H](O)C[C@@H](O)CC(=O)O[C@H]1C)C[C@H](O)[C@H]2C(=O)O [AMPHOTERICIN B],,,,,0.78 µg/mL,1.56 µg/mL,0.5 µg/mL,0.5 µg/mL,0.5 µg/mL,0.5 µg/mL,0.125 µg/mL,0.075 µg/mL,0.075 µg/mL,MIC (Cryptococcus neoformans): 0.25 µg/mL
CC(=O)N1CCN(c2ccc(OCC3COC(Cn4ccnc4)(c4ccc(Cl)cc4Cl)O3)cc2)CC1 (centres undefined) [KETOCONAZOLE],,,339 µM,19.9,0.5 µg/mL,0.5 µg/mL,0.5 µg/mL,0.125 µg/mL,0.5 µg/mL,0.25 µg/mL,0.05 µg/mL,0.025 µg/mL,0.025 µg/mL,MIC (Cryptococcus neoformans): 0.25 µg/mL
N#Cc1c2ccccc2[n+]([O-])n1CC/C=C\c1ccc(Cl)cc1,20%,,,,,,,,,,,,,
N#Cc1c2ccccc2[n+]([O-])n1CC/C=C\c1ccccc1,30%,,,,,,,,,,,,,
COc1nn(CCOCCN(C)C/C=C/c2ccccc2)c2ccc([N+](=O)[O-])cc12,,23.1 µM,< 100 µM,< 4.3,,,,,,,,,,
C=CCNC(=S)N/N=C/c1ccc2c(c1)=[N+]([O-])C(C)(C)[N+]=2[O-],,7.2 µM,104 µM,14.4,> 250 µg/mL,> 250 µg/mL,> 250 µg/mL,> 250 µg/mL,> 250 µg/mL,> 250 µg/mL,250 µg/mL,250 µg/mL,250 µg/mL,MIC (Cryptococcus neoformans): > 250 µg/mL; MFC (Nannizzia gypsea): 250 µg/mL; MFC (Trichophyton rubrum): 250 µg/mL; MFC [5]: 250 µg/mL
O=[N+]([O-])c1ccc2c(c1)c(OCc1ccccc1)nn2CCOCCNCCC/C=C/c1ccccc1,,4.5 µM,< 100 µM,< 22.2,,,,,,,,,,
CC1(C)[N+]([O-])=c2ccc(CN3CCN(C/C=C/c4ccccc4)CC3)cc2=[N+]1[O-],,25 µM,109 µM,4.4,,,,,,,,,,
O=[N+]([O-])c1ccc2c(c1)c(OCc1ccccc1)nn2CCOCCN(CCC/C=C/c1ccccc1)CCOCCn1nc(OCc2ccccc2)c2cc([N+](=O)[O-])ccc21,0%,,,,,,,,,,,,,
[O-][n+]1onc2ccc(CN3CCN(C/C=C/c4ccccc4)CC3)cc21,14%,,,,,,,,,,,,,
C=CCNC(=S)N/N=C/c1ccc2c(c1)[n+]([O-])c(C(=O)OCC)c(-c1ccccc1)[n+]2[O-],,7.5 µM,> 400 µM,> 33.3,,,,,,,,,,
CN(C/C=C/c1ccccc1)Cc1ccc2c(c1)[n+]([O-])c(C#N)c(N)[n+]2[O-],0%,,,,,,,,,,,,,
N#Cc1c(N)[n+]([O-])c2ccc(CN3CCN(C/C=C/c4ccccc4)CC3)cc2[n+]1[O-],0%,,,,,,,,,,,,,
Cc1c(C(=O)Nc2ccccc2)[n+]([O-])c2cc(CN(C)C/C=C/c3ccccc3)ccc2[n+]1[O-],34%,,,,,,,,,,,,,
O=[N+]([O-])c1ccc2c(c1)c(OCc1ccccc1)nn2CCOCCN1CCN(C/C=C/c2ccccc2)CC1,,6.5 µM,< 100 µM,< 15.4,> 250 µg/mL,> 250 µg/mL,> 250 µg/mL,> 250 µg/mL,> 250 µg/mL,> 250 µg/mL,125 µg/mL,125 µg/mL,125 µg/mL,MIC (Cryptococcus neoformans): > 250 µg/mL; MFC (Nannizzia gypsea): > 250 µg/mL; MFC (Trichophyton rubrum): > 250 µg/mL; MFC [5]: > 250 µg/mL
CCOC(=O)c1c(-c2ccccc2)[n+]([O-])c2ccc(CN3CCN(C/C=C/c4ccccc4)CC3)cc2[n+]1[O-],,9.5 µM,< 100 µM,< 10.5,250 µg/mL,250 µg/mL,125 µg/mL,> 250 µg/mL,> 250 µg/mL,> 250 µg/mL,250 µg/mL,125 µg/mL,125 µg/mL,MFC (Candida albicans): > 250 µg/mL; MFC (Candida tropicalis): > 250 µg/mL; MFC (Saccharomyces cerevisiae): 250 µg/mL; MFC (Cryptococcus neoformans): 250 µg/mL; MIC (Cryptococcus neoformans): 125 µg/mL; MFC (Nannizzia gypsea): > 250 µg/mL; MFC (Trichophyton rubrum): 250 µg/mL; MFC [5]: 250 µg/mL
Cc1c(C(=O)Nc2ccccc2)[n+]([O-])c2cc(CN3CCN(C/C=C/c4ccccc4)CC3)ccc2[n+]1[O-],,25.4 µM,,,> 250 µg/mL,> 250 µg/mL,> 250 µg/mL,> 250 µg/mL,> 250 µg/mL,> 250 µg/mL,125 µg/mL,125 µg/mL,125 µg/mL,MFC (Nannizzia gypsea): > 250 µg/mL; MFC (Trichophyton rubrum): > 250 µg/mL; MFC [5]: > 250 µg/mL
CC1CS(=O)(=O)CCN1/N=C/c1ccc([N+](=O)[O-])o1 (centres undefined) [NIFURTIMOX],,,,> 33.3,,,,,,,,,,
CN(C/C=C/c1ccccc1)Cc1ccc2c(c1)=[N+]([O-])C(C)(C)[N+]=2[O-],,22.7 µM,> 400 µM,> 17.6,,,,,,,,,,
CN(C/C=C/C#CC(C)(C)C)Cc1cccc2ccccc12 [TERBINAFINE],,,< 100 µM,< 10,1.56 µg/mL,1.56 µg/mL,3.12 µg/mL,0.78 µg/mL,0.78 µg/mL,1.56 µg/mL,0.04 µg/mL,0.01 µg/mL,0.025 µg/mL,MIC (Cryptococcus neoformans): 0.39 µg/mL
CN(C/C=C/c1ccccc1)CCOCCn1nc(OCc2ccccc2)c2cc([N+](=O)[O-])ccc21,,10 µM,< 100 µM,< 10,,,,,,,,,,

# Source: ChEMBL document CHEMBL1165856, “Naftifine-analogues as anti-Trypanosoma cruzi agents” (Eur J Med Chem, 2010)
